Published values of several laboratories.
Each line is one published result; the experiments were not run side by side.
Target: Sodium-dependent noradrenaline transporter (SLC6A2, Homo sapiens, UniProt P23975)

Structure (SMILES) | observed | mode | method | notes | quantity | result
CCOC(=O)[C@@]12C[C@@H]1[C@@H](n1cnc3c(NC)nc(C#Cc4ccc(Cl)s4)nc31)[C@H](O)[C@@H]2O | ligand displacement |  | radioligand | cell membranes | Ki | > 8.4 µM
CCCCN1CCC(COC(=O)c2ccc(N)c(OCF)c2)CC1 | cell-free assay |  | radioligand |  | Ki | 1.4 µM
Clc1ccc(C(c2ccccc2)c2nnnn2CCCN2CCC(Cc3ccccc3)CC2)cc1 (stereo not drawn) | transporter uptake | inhibitor |  |  | IC50 | 0.174 µM
CNC(=O)[C@@]12C[C@@H]1[C@@H](n1cnc3c(NCc4cccc(Cl)c4)nc(C#Cc4ccccc4)nc31)[C@H](O)[C@@H]2O | ligand displacement |  | radioligand |  | Ki | 3.16 µM
CCn1c(-c2nc3cc(C(=O)N4CCC[C@@H](N)C4)cc(OC)c3n2C)cc2cccnc21 | transporter uptake | inhibitor |  |  | IC50 | 31.6 µM
Clc1ccc(C(c2ccccc2)c2nnnn2CCCCN2CCC(CCc3ccccc3)CC2)cc1 (stereo not drawn) | transporter uptake | inhibitor |  |  | IC50 | 0.424 µM
CCOC(=O)[C@@]12C[C@@H]1[C@@H](n1ccc3c(NC)nc(C#Cc4ccc(Cl)s4)nc31)[C@H](O)[C@@H]2O | transporter uptake | inhibitor | radiometric |  | IC50 | > 10 µM
CNc1nc(C#Cc2ccc(Cl)s2)nc2c1ncn2[C@H]1[C@H](O)[C@H](O)[C@]2(C(=O)OC)C[C@H]12 | ligand displacement |  | radioligand | cell membranes | Ki | > 10 µM
Clc1ccc(C(c2ccc(Cl)cc2)c2nnnn2CCCCN2CCC(Cc3ccccc3)CC2)cc1 | transporter uptake | inhibitor |  |  | IC50 | 0.469 µM
CCN(CC)c1ccc(C2Nc3ccc(C(=O)c4ccccc4)cc3NC3=C2C(=O)CC(C)(C)C3)cc1 (stereo not drawn) | cell-free assay |  | radioligand |  | Ki | 4.86 µM
CCn1c(-c2nc3ccc(C(=O)N4CCCC(N)C4)cc3n2C)cc2ccccc21 (stereo not drawn) | transporter uptake | inhibitor |  |  | IC50 | 39.8 µM
Clc1ccc(CC2CCN(CCCCn3nnnc3C(c3ccccc3)c3ccccc3)CC2)cc1Cl | transporter uptake | inhibitor |  |  | IC50 | 0.724 µM
OCCCN1CC[C@@H]2C[C@H]1c1cc(-c3ccc(C(F)(F)F)cc3)ccc12 | ligand displacement |  | radioligand |  | Ki | 0.405 µM
O[C@@H]1[C@H](O)[C@@H]2C[C@@H]2[C@H]1n1cnc2c(NCCc3ccccc3)nc(C#Cc3ccccc3)nc21 | ligand displacement |  | radioligand |  | Ki | 2.8 µM
CCC(C)C(=O)[C@]12C(=O)[C@](CC=C(C)C)(C[C@H](CC=C(C)C)[C@@]1(C)CCC=C(C)C)C(=O)C(CC=C(C)C)=C2O (stereo partly drawn) | ligand displacement |  | radioligand | cell membranes | Ki | 7.32 µM
